This is an account of results in article PMC4304654 (Bioorganic & medicinal chemistry, 2012).

Values after ≈ are worked out from the molar mass of the structure shown. Like-named read-outs stand apart in the source and are kept apart here.

The conditions of data set [1]: cited from earlier work; for Solubility in assay buffer, upper solubility limit: sodium acetate fibrillization assay buffer, previously reported data ref 7.
Data set [2] concerns the target T1, K18 tau fragment (amino acids 244–369) bearing the P301L mutation (K18PL) (Homo sapiens, UniProt P10636, P618L). The settings on record: 50 μM compound concentration; previously reported data ref 7; cited from earlier work.
For data set [3] the following is noted: mice, 1 h after 5 mg/kg i.p.; previously reported data ref 7; cited from earlier work.
For data set [4] the following is noted: cited from earlier work.
For data set [5] the following is noted: mouse plasma; previously reported data ref 7; cited from earlier work.
A short description of data set [6]: Aqueous solubility in the sodium acetate buffer of the fibrillization assay. The format is physicochemical.
Data set [7] in a line: Brain and plasma levels 1 h after i.p. administration of 5 mg/kg. It is filed as in vivo, B6C3F1 mice. The settings on record: mice, 1 h after 5 mg/kg i.p. In a few lines: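 Mice got a single i.p. 5 mg/kg dose of test compound and were sacrificed 1 h later. Perfused brain hemispheres were sonicated in 10 mM ammonium acetate, pH 5.7 (50% w/v). Plasma came from EDTA-treated blood spun 10 min at 4500g, 4 °C. Samples were acetonitrile-precipitated and spun at 15000g. Supernatants went to LC-MS/MS (MRM, C18, 35 °C) and were quantified against matrix-matched linear standard curves.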

The nature of data set [8]: Unbound fraction in plasma by rapid equilibrium dialysis. It is filed as in vitro ADME. To be noted: mouse, pH 7.4. In general terms: In equilibrium dialysis only unbound substance equilibrates across the membrane.
The nature of data set [9]: Full PK evaluation and oral bioavailability of 43. The format is in vivo, B6C3F1 mice. The settings on record: mice, 5 mg/kg i.p., 0.5–16 h post-dosing.
In data set [10] the test system is mice. The settings on record: mouse, in vivo, 100 mg/kg.
Data set [11] relates to mice. The settings on record: mouse, in vivo, 50 mg/kg/day.
The nature of another data set: in vivo. To be noted: female, mouse, 50 mg/kg/day, Calculated free compound level in brain, mice, 3 days of dosing via drinking water at 50 mg/kg/day.
In data set [12] the target is T1, K18 tau fragment (amino acids 244–369) bearing the P301L mutation (K18PL). Nature of the data set: Heparin-induced K18PL tau fibrillization, thioflavin-T. It is filed as biochemical. In outline:
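Heparin-induced fibrillization of the P301L K18 tau fragment (residues 244–369) in sodium acetate buffer, with test compound at a range of concentrations, each in triplicate. Read-out is thioflavin-T fluorescence of cross-beta fibrils. IC50 comes from a sigmoidal fit of the concentration-response, from one curve fit or the mean of 2 or more separate analyses. Maximal % inhibition is also reported.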

Where [13] appears, read: mice, 3 days of dosing via drinking water at 50 mg/kg/day.

Usually solubility stands for the dissolved amount per volume that the medium holds. One may read the fraction unbound as free concentration divided by total concentration. High values mean weak binding, low ones extensive binding.

T1 sequence (P10636 561-686 P618L): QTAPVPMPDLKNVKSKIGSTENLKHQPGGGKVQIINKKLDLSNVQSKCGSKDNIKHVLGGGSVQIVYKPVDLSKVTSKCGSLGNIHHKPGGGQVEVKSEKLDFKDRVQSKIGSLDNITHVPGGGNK

Turning to `Nc1scc2c(C(=O)NC3CC3)nn(-c3ccc(Cl)cc3)c(=O)c12` [Compound 1, 5-Amino-3-(4-chlorophenyl)-N-cyclopropyl-4-oxo-3,4-dihydrothieno[3,4-d]pyridazine-1-carboxamide], the “Solubility in assay buffer, upper solubility limit” value (“Solubility … upper solubility limit” for short) in data set [1] was 32 µM (≈ 11.5 µg/mL). Further, the Water solubility in data set [1] (text of introduction) is listed as ~ 30 μM. The “K18PL centrifugation assay % Soluble” value in data set [2] is recorded as 69%. Moreover, in [3], the “B/P (fu), ratio of free drug in brain and plasma” value is reported as 0.92 ±0.16; the “B/P (total), brain-to-plasma ratio” value was 1.61 ± 0.28; the Brain level was 1300 ± 110 ng/g; the Plasma level is given as 820 ± 150 ng/mL. Further, in data set [4] (equilibrium dialysis), the “Bound in brain homogenates” value is given as ~ 99%. In data set [4] (mouse brain homogenate, previously reported data ref 7), the “Fu (%) brain, fraction unbound” value is recorded as 1.1 ± 0.6%. The “Fu (%) plasma, fraction unbound” value in data set [5] was 1.9 ± 0.2%.
Consider `CCOC(=O)c1nn(-c2ccc(Cl)cc2)c(=O)c2c(N)scc12` [Compound 29, Ethyl 5-amino-3-(4-chlorophenyl)-4-oxo-3,4-dihydrothieno-[3,4-d]pyridazine-1-carboxylate], for which the “Solubility … upper solubility limit” value in data set [1] was 13 µM (≈ 4.55 µg/mL). Further, the “K18PL centrifugation assay % Soluble” value in data set [2] is on record as 47%.
Regarding `Nc1scc2c(C(=O)O)nn(-c3ccc(Cl)cc3)c(=O)c12` [Compound 37, 5-Amino-3-(4-chlorophenyl)-4-oxo-3,4-dihydrothieno[3,4-d]pyridazine-1-carboxylic acid], the “Solubility … upper solubility limit” value in data set [1] is over 200 µM. Moreover, the “K18PL centrifugation assay % Soluble” value in data set [2] is given as 74%.
As for `CC(C)NC(=O)c1nn(-c2ccc(F)cc2)c(=O)c2c(N)scc12` [Compound 42, 5-Amino-3-(4-fluorophenyl)-N-isopropyl-4-oxo-3,4-dihydrothieno[3,4-d]pyridazine-1-carboxamide], the solubility in data set [6] is over 200 µM. The “B/P (total), brain-to-plasma ratio” value in data set [7] is given as “unity”. In data set [8], this molecule gave a fraction unbound at 5 h, 1 μM of 0.057 ± 0.005.
`Nc1scc2c(C(=O)NC3CC3)nn(-c3ccc(F)cc3)c(=O)c12` [Compound 43, 5-Amino-N-cyclopropyl-3-(4-fluorophenyl)-4-oxo-3,4-dihydrothieno[3,4-d]pyridazine-1-carboxamide] gave a solubility in data set [6] of over 200 µM. Moreover, the “Brain exposure” value in data set [9] is listed as “good brain exposure”. The “Signs of toxicity after a single oral administration” value in the data set with mice [10] was “only mild and transient lethargy”. Further, in the data set on mice [11], the “Adverse events” value is on record as “no visible adverse events”, the “Amount of water consumed” value is on record as “normal” and the Blood cell counts result is reported as “no alterations in any blood cell counts”. Also, in the data set on mice [11] (po), the “Tolerability” value is “well-tolerated with no notable side-effects”. Moreover, under setting [13], the “Calculated free compound level in brain” value is 6 nM and the Total brain levels is recorded as ~ 140 nM. Also, the “Plasma and brain levels after 30 days versus 3 days in drinking water” value (mouse, in vivo, 50 mg/kg/day) was “comparable”. For the same molecule, the concentration at 3 days in the data set “in vivo” is 6 ± 0.4 nM.
In turn, `Nc1scc2c(C(=O)NCC(F)(F)F)nn(-c3ccc(F)cc3)c(=O)c12` [Compound 44, 5-Amino-3-(4-fluorophenyl)-4-oxo-N-(2,2,2-trifluoroethyl)-3,4-dihydrothieno[3,4-d]pyridazine-1-carboxamide] displayed a solubility in data set [6] of over 200 µM. Moreover, the “B/P (total), brain-to-plasma ratio” value in data set [7] is listed as “unity”. The fraction unbound at 5 h, 1 μM in data set [8] turned out to be 0.022 ± 0.002.
The molecule `Cc1nn(C)c(=O)c2c(N)scc12` [Compound 56, 7-Amino-2,4-dimethylthieno[3,4-d]pyridazin-1(2H)-one] had a solubility in data set [6] of over 200 µM. Besides, in data set [12], the “Inhibition in the K18PL fibrillization assay” value is on record as “near full inhibition”. In data set [7], the Brain level result is “BLD ^d”.
`Cc1nn(Cc2ccccc2)c(=O)c2c(N)scc12` [Compound 62, 7-Amino-2-benzyl-4-methylthieno[3,4-d]pyridazin-1(2H)-one] came in with a solubility in [6] of 80 µM (≈ 21.7 µg/mL). Besides, the fraction unbound at 5 h, 1 μM in data set [8] amounted to 0.04 ± 0.01.
